We go through two compounds from ChEMBL document CHEMBL1255244, “Antimycobacterial Activity and Mechanism of Action of NAS-91” (2008).

SMILES strings stand for the structures. Values after ≈ are worked out from the molar mass of the structure shown. Active and inactive are the calls of the source. No cut-off for these calls is given here.

The subject of one test is BCG. Description: Inhibition of delta-9 desaturase activity in Mycobacterium bovis BCG cell extract 1173P2 assessed as inhibition of oleic acid synthesis at 25 ug/ml after 1 hr in presence of NADPH and [1-14C]stearoyl-CoA. Format: cell-free. The following applies: Mycobacterium bovis BCG str. Pasteur 1173P2. Also noted: scale not given: the % may be the effect or the level left. A digest of the protocol:
(§1)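 Cell-free assay. BCG grown in Sauton's with 20 µg/ml FeSO4, French-press lysed in 0.25 M sucrose. 1 mg lysate, 1 µmol NADPH, phosphate buffer pH 7.2, in 1 ml. Inhibitor preincubated 10 min at 37°C, then 0.25 µCi [1-14C]stearoyl-CoA added, 37°C 1 h. Saponified, methylated, [14C]oleate band scraped and counted. Triplicates, one of two experiments, mean ± SEM.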

Test [1] has as its system Mycobacterium bovis BCG str. Pasteur 1173P2. As to the kind of experiment: Antimycobacterial activity against Mycobacterium bovis BCG 1173P2 assessed as inhibition of oleic acid methyl ester synthesis after 8 hrs. The format is functional. A digest of the protocol:
(§2)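 BCG in Sauton's medium, drug 8 h, then [14C]acetate labelling for 16 h. Methyl esters resolved by 2-D TLC: first dimension without silver, hexane-ethyl acetate 19:1 run twice; then silver nitrate layer, petroleum ether-diethyl ether 17:3 run three times. Triplicates, one of three experiments, mean ± SEM, Student's t test.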

The test system is the same in test [2]. Description: Antimycobacterial activity against Mycobacterium bovis BCG 1173P2 assessed as inhibition of oleic acid methyl ester synthesis at 100 ug/ml after 8 hrs. The format is functional. Put shortly: as §2
Test [3] can be described thus: Antimycobacterial activity against Mycobacterium bovis BCG 1173P2. Format: functional, Mycobacterium bovis BCG str. Pasteur 1173P2. Conditions: Mycobacterium tuberculosis variant bovis BCG. A digest of the protocol:
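M. bovis BCG on Middlebrook 7H11 agar with OADC and increasing inhibitor concentrations. Serial 10-fold dilutions of actively growing culture plated, 37°C for 10 to 14 days.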

For a further test, the system named is BCG 1173P2. As to the kind of experiment: Inhibition of delta-9 desaturase activity in Mycobacterium bovis BCG 1173P2 cell extract assessed as inhibition of oleic acid synthesis at 10 to 100 ug/ml after 1 hr in presence of NADPH and [1-14C]stearoyl-CoA. Conditions: Mycobacterium bovis BCG str. Pasteur 1173P2. Format: cell-free. Put shortly: as §1
The subject of test [4] is Mycobacterium bovis BCG str. Pasteur 1173P2. Description: Antimycobacterial activity against Mycobacterium bovis BCG 1173P2 assessed as inhibition of FAS-2 activity at 5 ug/ml after 8 hrs. Format: functional. A digest of the protocol: (§3)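 Mid-log BCG in Sauton's medium, drug at 37°C for 8 h, then 1 µCi/ml [2-14C]acetate for 16 h. Cells PBS-washed, hydrolysed in 15% tetrabutylammonium hydroxide at 100°C overnight, methylated with CH3I. TLC: MAME bands scraped and counted; FAMEs (50,000 cpm) on reverse-phase TLC, chloroform-methanol 2:3. INH 1 µg/ml positive control. Triplicates, one of three experiments, mean ± SEM.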

The test system is the same in test [5]. Description: Antimycobacterial activity against Mycobacterium bovis BCG 1173P2 assessed as inhibition of mycolic acid biosynthesis. The format is functional. Put shortly: as §3
For test [6] the test system is unchanged. Description: Antimycobacterial activity against Mycobacterium bovis BCG 1173P2 assessed as inhibition of mycolic acid biosynthesis at 100 ug/ml after 8 hrs. Also noted: scale not given: the % may be the effect or the level left. The format is functional. Put shortly:
as §3

Test [7] relates to Mycolicibacterium smegmatis. Description: Antimycobacterial activity against Mycobacterium smegmatis at 100 ug/ml after 15 to 20 days by agar proportion method. Format: functional, organism-based.
Test [8] relates to Mycobacterium tuberculosis. As to the kind of experiment: Antimycobacterial activity against Mycobacterium tuberculosis H37Rv at 10 ug/ml after 15 to 20 days by agar proportion method. Format: functional. Put shortly: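 Agar proportion method. H37Rv grown in 7H9 at 37°C with shaking to OD600 1.0. Diluted log-phase culture giving about 1,000 CFU plated on 7H11+OADC control and drug-containing plates, incubated 37°C.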

A word on the MIC: it is the least concentration at which growth counts as inhibited. For the compound `O=C(CC(=O)C(F)(F)F)c1ccc([N+](=O)[O-])cc1`, the Activity with BCG was 25%; in test [1], “Dose-dependent effect”. The outcome in test [2] was Active. The same compound gave an MIC in test [3] of 50 µg/mL (≈ 191 µM).

For the compound `Oc1ccc(Cl)cc1Oc1ccc(Cl)c2cccnc12`, the Activity result with BCG 1173P2 was “Dose-dependent effect”; in the test with BCG it was 75%; in test [1], “Dose-dependent effect”; in [6], 55%; in [8], 99%. Also, the outcome in test [2], in [4] and in test [5] was Active. Also, the outcome in test [7] was inactive. This compound also gave an MIC in test [3] of 10 µg/mL (≈ 32.7 µM).
